# From ChEMBL document CHEMBL4118105, “High-Affinity Peptidomimetic Inhibitors of the DCN1-UBC12 Protein-Protein Interaction” (J Med Chem, 2018)
# Starred links: 1 amine or outer side, 2 acyl side, 3 side chain; linkers in the order of their positions; H or OH if unused. Non-standard residues stand in square brackets, D forms with d. Residues, ends and D or L forms follow the SMILES beside them. *: point of attachment. 2Nal = N[C@@H](Cc1ccc2ccccc2c1)C(=O)O; Cyclopropanecarbonyl = O=C(C1CC1)*; NHPhenethyl = c1ccc(CCN*)cc1; Isovaleryl = CC(C)CC(=O)*; Isobutyryl = CC(C)C(=O)*; CO = O=C([*:1])[*:2]; NHBn = c1ccc(CN*)cc1; Propionyl = CCC(=O)*; Butyryl = CCCC(=O)*; NHPh = c1ccc(N*)cc1; Moc = COC(=O)*; For = O=C*
# Key:
# DCN1-like protein 1 [1] = target: T1, DCN1-like protein 1 (Homo sapiens, UniProt Q96GG9); test: Binding affinity to biotin labeled recombinant N-terminal His6-tagged human DCN1 (58 to 259 residues) expressed in Escherichia coli Rosetta2 cells by biolayer interferometry analysis
# T1 sequence (Q96GG9 whole entry, the tested form may be a part): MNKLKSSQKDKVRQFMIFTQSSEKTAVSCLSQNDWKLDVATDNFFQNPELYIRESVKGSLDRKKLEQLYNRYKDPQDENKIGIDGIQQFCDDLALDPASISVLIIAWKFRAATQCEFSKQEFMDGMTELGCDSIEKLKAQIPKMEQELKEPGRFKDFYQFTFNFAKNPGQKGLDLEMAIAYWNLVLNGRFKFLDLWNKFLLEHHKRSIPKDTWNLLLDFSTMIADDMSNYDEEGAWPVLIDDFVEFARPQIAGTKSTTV
# Summary of the method: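 Recombinant human DCN1 (58–259) was biotinylated at a 1:1 molar ratio in PBS for 2 h at 4 °C, dialyzed, then loaded on super streptavidin sensors from a 10 μg/mL solution. Blocked streptavidin sensors served as reference.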
# DCN1-like protein 1 [2] = target: T1, DCN1-like protein 1; test: Displacement of (S)-N1-((19S,22S)-26-Amino-19-carbamoyl-1-(3',6'-dihydroxy-3-oxo-3H-spiro[isobenzofuran-1,9'-xanthen]-5-yl)-1,13,21-trioxo-5,8,11-trioxa-2,14,20-triazahexacosan-22-yl)-2-((2S,5S,8S,11S,14S,17S,20S,23S,26S)-2-(3-amino-3-oxopropyl)-5,20-bis(4-aminobutyl)-14-benzyl-23-((S)-sec-butyl)-11-(hydroxymethyl)-8,17-diisobutyl-26-(naphthalen-2-ylmethyl)-4,7,10,13,16,19,22,25,28-nonaoxo-3,6,9,12,15,18,21,24,27-nonaazanonacosanamido)pentanediamide from recombinant N-terminal His6-tagged human DCN1 (58 to 259 residues) expressed in Escherichia coli Rosetta2 cells after 30 mins by fluorescence polarization assay
smiles,measurement,setting,value
CCC(=O)N[C@@H](Cc1nc2ccc(Cl)cc2s1)C(=O)N[C@H](C(=O)N[C@@H](CCCCN)C(=O)N[C@@H]1CCOc2ccccc21)C1CCCC1,Kd,DCN1-like protein 1 [1],0.0041 µM
CCC(=O)N[C@@H](Cc1ccc2ccccc2c1)C(=O)N[C@H](C(=O)N[C@@H](CCCCN)C(=O)N[C@@H](CC(C)C)C(N)=O)[C@@H](C)CC (Propionyl-[2Nal]IKL-NH2),IC50,DCN1-like protein 1 [2],5.2 µM
same,Ki,DCN1-like protein 1 [2],1.1 µM
CCC(=O)N[C@@H](Cc1ccc2ccccc2c1)C(=O)N[C@@H](Cc1cccs1)C(=O)N[C@@H](CCCCN)C(=O)NC(c1ccccc1)c1ccccc1,Ki,DCN1-like protein 1 [2],0.174 µM
CCC(=O)N[C@@H](Cc1ccc2ccccc2c1)C(=O)N[C@H](C(=O)N[C@@H](CCCCN)C(=O)NC(c1ccccc1)c1ccccc1)C1CCCC1,IC50,DCN1-like protein 1 [2],0.33 µM
same,Ki,DCN1-like protein 1 [2],0.0363 µM
same,Kd,DCN1-like protein 1 [1],0.0564 µM
CCC(=O)N[C@@H](Cc1nc2cc(F)ccc2s1)C(=O)N[C@H](C(=O)N[C@@H](CCCCN)C(=O)NC(c1ccccc1)c1ccccc1)C1CCCC1,Ki,DCN1-like protein 1 [2],0.224 µM
CC[C@H](C)[C@H](NC(=O)[C@H](Cc1ccc2ccccc2c1)NC(=O)C1CC1)C(=O)N[C@@H](CCCCN)C(=O)N[C@@H](CC(C)C)C(N)=O (Cyclopropanecarbonyl-[2Nal]IKL-NH2),IC50,DCN1-like protein 1 [2],25.1 µM
same,Ki,DCN1-like protein 1 [2],5.4 µM
CC[C@H](C)[C@H](NC(=O)[C@H](Cc1ccc2ccccc2c1)NC(=O)CC(C)C)C(=O)N[C@@H](CCCCN)C(=O)N[C@@H](CC(C)C)C(N)=O (Isovaleryl-[2Nal]IKL-NH2),IC50,DCN1-like protein 1 [2],> 20 µM
CC[C@H](C)[C@H](NC(=O)[C@H](Cc1ccc2ccccc2c1)NC(=O)NC)C(=O)N[C@@H](CCCCN)C(=O)N[C@@H](CC(C)C)C(N)=O ({NHMe-CO}-[2Nal]IKL-NH2),IC50,DCN1-like protein 1 [2],18.5 µM
same,Ki,DCN1-like protein 1 [2],4 µM
CCC(=O)N[C@@H](Cc1ccc2ccccc2c1)C(=O)N[C@@H](CC1CCCCC1)C(=O)N[C@@H](CCCCN)C(=O)NC(c1ccccc1)c1ccccc1,IC50,DCN1-like protein 1 [2],0.368 µM
same,Ki,DCN1-like protein 1 [2],0.0443 µM
CCC(=O)N[C@@H](Cc1nc2ccccc2s1)C(=O)N[C@H](C(=O)N[C@@H](CCCCN)C(=O)NC(c1ccccc1)c1ccccc1)C1CCCC1,Ki,DCN1-like protein 1 [2],0.0507 µM
same,Kd,DCN1-like protein 1 [1],0.0318 µM
CCC(=O)N[C@@H](Cc1nc2ccc(Cl)cc2s1)C(=O)N[C@H](C(=O)N[C@@H](CCCCN)C(=O)N[C@@H]1CCCc2ccccc21)C1CCCC1,Kd,DCN1-like protein 1 [1],0.0083 µM
CCC(=O)N[C@@H](Cc1ccc2ccccc2c1)C(=O)N[C@H](C(=O)N[C@@H](CCCCN)C(=O)N[C@@H]1CCCc2ccccc21)[C@@H](C)CC,IC50,DCN1-like protein 1 [2],0.55 µM
same,Ki,DCN1-like protein 1 [2],0.084 µM
CCC(=O)N[C@@H](Cc1nc2ccc(F)cc2s1)C(=O)N[C@H](C(=O)N[C@@H](CCCCN)C(=O)NC(c1ccccc1)c1ccccc1)C1CCCC1,Ki,DCN1-like protein 1 [2],0.0544 µM
same,Kd,DCN1-like protein 1 [1],0.037 µM
CC[C@H](C)[C@H](NC(=O)[C@H](Cc1ccc2ccccc2c1)NC(=O)C(C)C)C(=O)N[C@@H](CCCCN)C(=O)N[C@@H](CC(C)C)C(N)=O (Isobutyryl-[2Nal]IKL-NH2),IC50,DCN1-like protein 1 [2],16.5 µM
same,Ki,DCN1-like protein 1 [2],3.5 µM
CCC(=O)N[C@@H](Cc1ccc2ccccc2c1)C(=O)N[C@H](C(=O)N[C@@H](CCCCN)C(=O)NCCc1ccccc1)[C@@H](C)CC (Propionyl-[2Nal]-Ile-Lys-NHPhenethyl),IC50,DCN1-like protein 1 [2],10.8 µM
same,Ki,DCN1-like protein 1 [2],2.5 µM
CC[C@H](C)[C@H](NC(=O)[C@@H](N)Cc1ccc2ccccc2c1)C(=O)N[C@@H](CCCCN)C(=O)N[C@@H](CC(C)C)C(N)=O (H-[2Nal]IKL-NH2),IC50,DCN1-like protein 1 [2],> 100 µM
CCC(=O)N[C@@H](Cc1nc2cc(Cl)ccc2s1)C(=O)N[C@H](C(=O)N[C@@H](CCCCN)C(=O)NC(c1ccccc1)c1ccccc1)C1CCCC1,Ki,DCN1-like protein 1 [2],0.0886 µM
CCC(=O)N[C@@H](Cc1ccc2ccccc2c1)C(=O)N[C@@H](CC(F)(F)F)C(=O)N[C@@H](CCCCN)C(=O)NC(c1ccccc1)c1ccccc1,IC50,DCN1-like protein 1 [2],3.27 µM
same,Ki,DCN1-like protein 1 [2],0.672 µM
CCC(=O)N[C@@H](Cc1nc2c(F)cccc2s1)C(=O)N[C@H](C(=O)N[C@@H](CCCCN)C(=O)NC(c1ccccc1)c1ccccc1)C1CCCC1,IC50,DCN1-like protein 1 [2],4.92 µM
same,Ki,DCN1-like protein 1 [2],1.03 µM
CCC(=O)N[C@@H](Cc1ccc2ccccc2c1)C(=O)N[C@@H](CC(C)(C)C)C(=O)N[C@@H](CCCCN)C(=O)NC(c1ccccc1)c1ccccc1,Ki,DCN1-like protein 1 [2],0.0429 µM
CC[C@H](C)[C@H](NC(=O)[C@H](Cc1ccc2ccccc2c1)NC(=O)OC)C(=O)N[C@@H](CCCCN)C(=O)N[C@@H](CC(C)C)C(N)=O (Moc-[2Nal]IKL-NH2),IC50,DCN1-like protein 1 [2],> 50 µM
CCC(=O)N[C@@H](Cc1ccc2ccccc2c1)C(=O)N[C@H](C(=O)N[C@@H](CCCCN)C(=O)NCc1ccccc1)[C@@H](C)CC (Propionyl-[2Nal]-Ile-Lys-NHBn),Ki,DCN1-like protein 1 [2],0.81 µM
CCC(=O)N[C@@H](Cc1ccc2ccccc2c1)C(=O)N[C@H](C(=O)N[C@@H](CCCCN)C(=O)NC(c1ccccc1)c1ccccc1)C1CCCCC1,IC50,DCN1-like protein 1 [2],0.613 µM
same,Ki,DCN1-like protein 1 [2],0.0973 µM
CCC(=O)N[C@@H](Cc1ccc2ccccc2c1)C(=O)N[C@H](C(=O)N[C@@H](CCCCN)C(=O)N[C@H]1CCCc2ccccc21)[C@@H](C)CC,Ki,DCN1-like protein 1 [2],0.14 µM
CCC(=O)N[C@@H](Cc1ccc2ccccc2c1)C(=O)N[C@H](C(=O)N[C@@H](CCCCN)C(=O)N[C@H]1CCc2ccccc21)[C@@H](C)CC,Ki,DCN1-like protein 1 [2],0.38 µM
CC[C@H](C)[C@H](NC(=O)[C@H](Cc1ccc2ccccc2c1)NC(C)=O)C(=O)N[C@@H](CCCCN)C(=O)N[C@@H](CC(C)C)C(N)=O (Ac-[2Nal]IKL-NH2),IC50,DCN1-like protein 1 [2],16.8 µM
same,Ki,DCN1-like protein 1 [2],3.6 µM
CCC(=O)N[C@@H](Cc1ccc2ccccc2c1)C(=O)N[C@H](C(=O)N[C@@H](CCCCN)C(=O)N[C@@H]1CCc2ccccc21)[C@@H](C)CC,Ki,DCN1-like protein 1 [2],0.16 µM
CCC(=O)N[C@@H](Cc1nc2ccc(Cl)cc2s1)C(=O)N[C@H](C(=O)N[C@@H](CCCCN)C(=O)NC(c1ccccc1)c1ccccc1)C1CCCC1,IC50,DCN1-like protein 1 [2],0.132 µM
same,Ki,DCN1-like protein 1 [2],< 0.05 µM
same,Kd,DCN1-like protein 1 [1],0.0081 µM
CC[C@H](C)[C@H](NC(=O)[C@H](Cc1ccc2ccccc2c1)NC=O)C(=O)N[C@@H](CCCCN)C(=O)N[C@@H](CC(C)C)C(N)=O (For-[2Nal]IKL-NH2),IC50,DCN1-like protein 1 [2],128 µM
same,Ki,DCN1-like protein 1 [2],27.5 µM
CC[C@H](C)[C@H](NC(=O)[C@H](CCSC)NC(C)=O)C(=O)N[C@@H](CCCCN)C(=O)N[C@@H](CC(C)C)C(N)=O (Ac-MIKL-NH2),IC50,DCN1-like protein 1 [2],599 µM
same,Ki,DCN1-like protein 1 [2],130 µM
CCCC(=O)N[C@@H](Cc1ccc2ccccc2c1)C(=O)N[C@H](C(=O)N[C@@H](CCCCN)C(=O)N[C@@H](CC(C)C)C(N)=O)[C@@H](C)CC (Butyryl-[2Nal]IKL-NH2),IC50,DCN1-like protein 1 [2],37 µM
same,Ki,DCN1-like protein 1 [2],8 µM
CCC(=O)N[C@@H](Cc1ccc2ccccc2c1)C(=O)N[C@H](C(=O)N[C@@H](CCCCN)C(=O)NC(c1ccccc1)c1ccccc1)[C@@H](C)CC,Ki,DCN1-like protein 1 [2],0.097 µM
CCC(=O)N[C@@H](Cc1nc2ccc(Cl)cc2s1)C(=O)N[C@H](C(=O)N[C@@H](CCCCN(C)C)C(=O)N[C@@H]1CCOc2ccccc21)C1CCCC1,Kd,DCN1-like protein 1 [1],0.0057 µM
CCC(=O)N[C@@H](Cc1ccc2ccccc2c1)C(=O)N[C@H](C(=O)N[C@@H](CCCCN)C(=O)Nc1ccccc1)[C@@H](C)CC (Propionyl-[2Nal]-Ile-Lys-NHPh),IC50,DCN1-like protein 1 [2],34.9 µM
same,Ki,DCN1-like protein 1 [2],7.5 µM
